Compound activity from PubChem BioAssay.
This is a sample that favours compounds with a hit; in the whole collection about 2.9% have one here.
UBC13 inh: inhibitors of human UBC13 polyubiquitin chain formation. P61088. TR-FRET. inhibition, % at 20 µM. 330,000 compounds, 0.47% hits; in the data active = inhibition above about 45%, passing the limit was not always enough
Target sequence (P61088 whole entry, looked up): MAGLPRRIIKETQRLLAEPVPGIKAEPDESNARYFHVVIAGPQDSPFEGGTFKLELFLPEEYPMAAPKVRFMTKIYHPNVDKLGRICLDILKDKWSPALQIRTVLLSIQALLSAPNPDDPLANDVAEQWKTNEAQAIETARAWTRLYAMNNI
Apaf-1 inh: inhibitors of human Apaf-1 apoptosome | O14727 | reconstituted apoptosome caspase-3 activity, DEVD-Rh110 fluorescence | inhibition, % at 20 µM | 330,000 compounds, 0.71% hits; active = inhibition of at least 40% at 20 µM;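 note: plate controls were DMSO wells for no effect and DEVD-CHO caspase inhibitor wells for full effect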
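Material: reconstituted apoptosome with Apaf-1, cytochrome c, caspase-9, procaspase-3, dATP / Buffer or medium: pH 7.5 Hepes buffer with CHAPS, BSA, DTT / Also added: cytochrome c with DEVD-Rh110 / Schedule: compound with Apaf-1, dATP, procaspase-3 30 min, then 50 min reaction, room temperature / Technique: rhodamine 110 fluorescence at Ex 480/Em 540 nm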
MEKK2 mut-MEK5: signal of MEK5 binding to mutant human MEKK2 PB1 domain; bead flow cytometry, Alexa488-MEK5 binding to MEKK2 mutant; percent response, % at 10 µM; 290,000 compounds, 0.35% hits; AID 1530; in the data active = percent response above about 24%, passing the limit was not always enough
MEKK2 WT-MEK5: raises or lowers MEK5 binding to wildtype human MEKK2 PB1 domain | bead flow cytometry, Alexa488-MEK5 binding to MEKK2 WT; actives lie on both sides | binding response (% of control), % at 10 µM | 290,000 compounds, 1.1% hits; in the data active = binding response below about 67% or above about 130%
MEKK3 PB1 HTS: raises or lowers MEK5 binding to the human MEKK3 PB1 domain | 290,000 compounds, 1.4% hits | bead-based flow cytometry, Alexa488-MEK5 binding to MEKK3; actives lie on both sides; 0 = blocked by unlabeled MEK5, 100 = vehicle | binding response (% of control), % at 10 µM;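 active = binding response more than 3 SD above or below the average of its plate-row segment, actives on both sides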;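 note: Alexa488 bead fluorescence after subtracting the streptavidin-only scavenger bead signal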
MEKK2wt confirm: raises or lowers MEK5 binding to wildtype human MEKK2, retest | bead flow cytometry, Alexa488-MEK5 binding to MEKK2 WT; actives lie on both sides | shares compounds with MEKK3 PB1 HTS | 5,900 compounds, 2.4% hits | AID 1892 | binding response (% of control), % at 10 µM; in the data active = binding response below about 16% or above about 210%; inactive = in between
MEKK2mut confirm: signal of MEK5 binding to mutant human MEKK2, retest; AID 1893; shares compounds with MEKK3 PB1 HTS; bead flow cytometry, Alexa488-MEK5 binding to MEKK2 mutant; 5,900 compounds, 2% hits; percent response, % at 10 µM; in the data active = percent response mostly above about 71%, no sharp cut-off; inactive = mostly below about 38%;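 note: higher means compound restores mutant binding toward wildtype level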
MEKK3-MEK5 inh: confirmation of inhibitors of MEK5 binding to human MEKK3 | shares compounds with MEKK3 PB1 HTS | 5,900 compounds, 1.8% hits | bead flow cytometry, Alexa488-MEK5 binding to MEKK3; hits give low values | binding response (% of control), % at 10 µM;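 active = binding response below 72% of control, or above a set upper limit, though filed actives all read lower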;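 note: 100% = DMSO only wells and 0% = binding blocked by excess unlabeled MEK5; lower values mean stronger disruption of MEK5 binding to MEKK3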
Starred values were filed as active, the others as inactive; . = not tested or not shown; [ ] = remark or other dose.

SMILES	UBC13 inh	Apaf-1 inh	MEKK2 mut-MEK5	MEKK2 WT-MEK5	MEKK3 PB1 HTS	MEKK2wt confirm	MEKK2mut confirm	MEKK3-MEK5 inh
COC(=O)c1ccc(CSc2nnc(-c3ccc4c(c3)OCO4)n2-c2ccccc2)o1	-5	15	4	109	131*	104	3	105
COc1ccccc1CNC(=O)[C@H](C)NC(=O)C1CCN(C(=O)[C@@H](N)CC(C)C)CC1	3	11	5	106	102	.	.	.
CCC(c1nc2ccccc2c(=O)n1CCCn1ccnc1)N1C(=O)c2ccccc2C1=O (stereo not given)	0	-4	-12	85	77*[inhibitor]	101	-2	103
CN1CCN(S(=O)(=O)c2cccc(C(=O)NCc3ccccc3Cl)c2)CC1	0	-32	-5	88	93	.	.	.
CCOC(=O)c1cccc(-n2c(-c3ccc(OC)cc3)nc3nc4ccccc4nc32)c1	.	.	0	94	134*	90	-4	100
O=C(NCc1ccco1)C1CC(c2ccc(Cl)c(Cl)c2)=NO1 (stereo not given)	-4	3	-18	42*[inhibitor]	39*[inhibitor]	103	4	103
CSc1nc(-c2ccccc2)nn1C(=O)c1ccco1	10	-3	-1	1.0*[inhibitor]	1.0*[inhibitor]	97	-8	98
COc1ccc(NC(=O)CN(Cc2ccco2)Cc2ccco2)cc1S(=O)(=O)N1CCCCC1	1	15	.	.	.	.	.	.
Oc1cc(NCc2ccc(F)cc2)cc2cccnc12	9	13	.	.	.	.	.	.
CC(=O)c1c(C)[nH]c(C(=O)COC(=O)CCSc2ccccc2)c1C	2	2	1	113	155*	94	-6	102
CCCOc1ccc(N2C(=O)CC(NNC(=O)c3ccc(COc4ccccc4)o3)C2=O)cc1 (stereo not given)	2	6	3	99	142*	98	-4	97
Cc1cc(C)c2sc(NNC(=O)c3ccc(S(=O)(=O)N4CCc5ccccc5C4)cc3)nc2c1	-63	3	4	95	106	.	.	.
COc1cc2oc(-c3ccc(O)cc3)cc(=O)c2c(O)c1OC	7	2	7	107	110	.	.	.
COc1ccc(C(=O)Nc2nc3nccc(-c4ccccc4)n3n2)cc1	-8	2	1	108	180*	102	4	103
CCN(CC)c1nc2ccccc2c(N)c1-c1ccccc1	2	-4	26*	123	114	106	0	99
CN(C)CCNC(=O)COc1ccc(C23CC4CC(CC(C4)C2)C3)cc1	37	26	14	151*	98	124	7	103
COc1ccc2c(C(=O)CN3CCSCC3)c[nH]c2c1	5	-11	-4	94	90	.	.	.
COc1ccc(CCNC(=O)CCN2C(=O)COc3ccccc32)cc1OC	-3	-18	-10	90	81*[inhibitor]	100	-3	98
O=C(N/N=C/c1cccnc1)c1cccs1	-1	-18	28	121	130*	94	1	104
Oc1ccc(Cl)cc1-c1cc(-c2ccco2)[nH]n1	2	18	-16	88	78*[inhibitor]	97	-12	92
O=C(COC(=O)CNC(=O)c1cccc([N+](=O)[O-])c1)NCc1ccco1	-18	-6	-2	96	101	.	.	.
Cc1ccc(C2OC34CCCCCC3C(C#N)(C(=N)O4)C2(C#N)C#N)cc1 (stereo not given)	2	2	-2	88	56*[inhibitor]	99	1	103
CCN(CC)c1ccc(NC(=O)CCCOc2cccc(C)c2)cc1	-3	27	-10	90	96	.	.	.
COc1cc(C(=O)NNC2=NC(C)(C)Cc3cc(C)c(C)cc32)cc(OC)c1OC	-10	6	0	107	103	.	.	.
COc1ccc(C(=O)NNC(=O)c2ccc(C(C)(C)C)cc2)cc1	7	1	-46	2.0*[inhibitor]	1.0*[inhibitor]	102	-1	101
SMILES	UBC13 inh	Apaf-1 inh	MEKK2 mut-MEK5	MEKK2 WT-MEK5	MEKK3 PB1 HTS	MEKK2wt confirm	MEKK2mut confirm	MEKK3-MEK5 inh
O=C(N/N=C/c1cc2ccccc2nc1Cl)[C@H]1C[C@@H]1c1ccccc1	-13	25	1	108	168*	100	-4	103
O=C1/C(=C/c2cccs2)N=C(c2cccs2)N1Nc1ccccc1	-13	10	-16	57*[inhibitor]	88	78	-8	103
Cc1ccc2nc(Cl)c(CN(C(=O)c3cnccn3)C3CCCCC3)cc2c1	-1	-6	-26	-2.0*[inhibitor]	2.0*[inhibitor]	104	0	101
N#Cc1c(N)n(-c2ccc(O)cc2)c2nc3ccccc3nc12	-8	7	2	105	107	.	.	.
Cc1cnc(C(=O)OCC(=O)c2ccc[nH]2)cn1	-7	5	.	.	.	.	.	.
Cc1cc2cc(CN(Cc3cccs3)C(=S)NCc3ccco3)c(=O)[nH]c2cc1C	-4	8	-2	96	94	.	.	.
O=C(CCOc1ccccc1)Nc1ccnn1C1CCN(Cc2ccc(O)cc2)CC1	6	7	22	148*	109	135	17	105
Cc1sc2ncn(CC(=O)Nc3cccc(S(N)(=O)=O)c3)c(=O)c2c1-c1ccccc1	3	-4	2	100	103	.	.	.
CC1CCN(C(=O)COC(=O)CCc2c[nH]c3ccccc23)CC1	7	-6	-14	65	50*[inhibitor]	106	5	106
CNC(=O)COC(=O)/C=C/c1cn(-c2ccccc2)nc1-c1ccc2c(c1)OCCO2	4	1	-3	105	107	.	.	.
Cc1ccc(CNC(=O)CNS(=O)(=O)c2ccc3nc(C)sc3c2)cc1	7	-7	3	104	106	.	.	.
CCOc1ccccc1NC(=O)C(OC(=O)c1ccccc1)c1ccccc1 (stereo not given)	40	22	1	106	130*	95	-5	100
c1ccc(Cn2nnc3c(NCC4CCCO4)ncnc32)cc1 (stereo not given)	4	-19	-8	65	61*[inhibitor]	106	10	107
COc1ccc(/C=C/C(=O)OCC(=O)NC2CCCC2)c(OC)c1	-10	9	.	.	.	.	.	.
Cc1cc(Cl)ccc1OCCCC(=O)OCC(N)=O	0	-7	-4	103	103	.	.	.
CCOC(=O)c1ccc(NC(=S)NC(=O)c2nn(CC)cc2Br)cc1	-2	-51	4	105	108	.	.	.
CC(=O)Nc1ccc(S(=O)(=O)NCC(=O)OCC(=O)N2CCN(c3ccccc3)CC2)cc1	4	-11	-3	96	94	.	.	.
CCOC(=O)C1CCN(C2=C(NS(=O)(=O)c3ccc(Cl)cc3)C(=O)c3ccccc3C2=O)CC1	-46	14	2	97	103	.	.	.
COc1ccccc1-c1coc2cc(O)cc(O)c2c1=O	11	-2	3	99	97	.	.	.
